Bioassay records deposited in PubChem BioAssay by several laboratories.
Lung fibro prol: blocks proliferation of human lung fibroblasts | LL 47 human lung fibroblast viability, ATP luminescence; stronger effect = lower value | viability, % at 10 µM | 85,000 tested, 1.1% active;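 active means viability at or below 50% in the single dose screen; inactive means viability above 50%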;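 further: compound exposure lasted 72 h before the ATP readout; 100% = median luminescence of untreated cell-only wells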
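Material: human lung fibroblast line LL 47, low passage; Evaluation: viability percentage against median untreated-cell control; Buffer or medium: 15% FBS in IMEM; Incubation: 72 h compound exposure at 37 °C after overnight plating; Dosing: 0.1% DMSO in all compound wells; Measured by: CellTiter-Glo luminescence.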
HUVEC prolif 384: human endothelial cell proliferation inhibition. viability, % at 10 µM (by protocol). 86,000 tested, 1.1% active. HUVEC proliferation, CellTiter-Glo luminescence, 72 h; stronger effect = lower value. AID 648;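 active means viability at or below 30%; inactive means viability above 30%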;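 further: 100% = median luminescence of DMSO-only cell control wells on each plate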
PTEN del growth: growth suppressors of cells with PTEN tumor suppressor deletion; viability, % at 10 µM; AID 827; HCT116 PTEN-null viability, CellTiter-Glo, 60 h; stronger effect = lower value; 140,000 tested, 1.2% active;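 active means viability at or below a set limit, 4 SD under the median of all tested compounds, cut at about 3.7% in these data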;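 further: PTEN knockout HCT116 line with beta catenin targeted HCT116 as companion control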
HCT116 bCat-KO: beta-catenin-lacking colon tumor cell growth suppression. 140,000 tested, 1.5% active. viability, % at 10 µM. HCT116 beta-catenin knockout viability, CellTiter-Glo, 60 h; stronger effect = lower value. AID 818;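 active means viability at or under a set limit, the compound median less 4 SD, cut at about 6% in these data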;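 further: 0% = Hyamine 1622 control at 20 µM and 100% = untreated cell control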
H69AR inhibit: blocks growth of human H69AR lung tumor cells. 85,000 tested, 6% active. H69AR lung tumor viability, ATP luminescence, 72 h; stronger effect = lower value. viability, % at 10 µM. AID 598;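 active means viability at or below 40%; inactive means viability above 40%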;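 further: multidrug resistant small cell line overexpressing MRP-1 efflux transporter; 100% = mean luminescence of untreated control wells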
Candida biofilm: kills Candida albicans biofilms | AID 834 | C. albicans biofilm + clotrimazole, Alamar Blue | 85,000 tested, 0.14% active | inhibition, % at 6 µM;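 active means inhibition above 20%; inactive means inhibition below 20%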;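 further: preformed 24 hr biofilms exposed to compound for 48 hr; 0% = biofilm without compound and 100% = blank killed by clotrimazole plus chlorhexidine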
An asterisk follows results filed as active; x = no result given. This is one part of a sample in which hits are shown more often than they occur.

SMILES	Lung fibro prol	HUVEC prolif 384	PTEN del growth	HCT116 bCat-KO	H69AR inhibit	Candida biofilm
CC(C)OCCCNC(=O)c1ccncc1	100	101	101	95	93	6
COC(=O)c1sccc1NC(=S)N1CCN(c2cc(C)ccc2C)CC1	x	x	50	67	x	x
CC(=O)N1CCC(N(CCN2CCOCC2)C(=S)Nc2ccccc2C)CC1	x	x	91	96	x	x
Cc1nc2c(sc3nc4c(cc32)COC(C)(C)C4)c(=O)n1CC(=O)NCc1ccco1	55	49	11	7	24*	11
Clc1ccc2oc3c(Cl)ncnc3c2c1	x	x	14	3.0*	x	x
COc1ccc(OC2C(=O)N(Cc3ccc(F)cc3)C2c2cc(OC)c(OC)c(OC)c2)cc1 (stereo not given)	x	x	83	90	x	x
CCCn1c(=O)c(C(=O)Nc2nnc(C)s2)c(O)c2ccccc21	104	109	x	x	98	-8
CCOC(=O)c1ccc2nc(NC(=O)C(C)C)sc2c1	92	110	88	77	34*	6
[O-][n+]1onc2c1CCc1c-2nn(-c2ccccc2Cl)[n+]1[O-]	56	63	2.0*	2.5*	x	3
CCN(CC)S(=O)(=O)c1ccc2[nH]cc(C(=O)NCCC3=CCCCC3)c(=O)c2c1	82	53	21	17	8.5*	2
O=C(O)C1CCCN1S(=O)(=O)c1ccc2ccccc2c1 (stereo not given)	103	88	100	98	88	-3
Cn1c(C(C#N)C(=O)c2sc3ccccc3c2Cl)nc2ccccc21 (stereo not given)	90	78	84	90	17*	3
O=[N+]([O-])c1ccc2nc(/C=C/c3ccc(Cl)cc3)[nH]c2c1	x	x	2.8*	2.1*	x	x
O=c1c(C(c2ccccc2)c2c(O)sc3ccccc3c2=O)c(O)sc2ccccc12	89	67	79	85	36*	5
CC(C)C(=O)NC(c1ccco1)c1ccc2cccnc2c1O (stereo not given)	14*	2.1*	2.0*	3.5*	1.9*	11
CCn1cc(C(=O)NCc2ccc3c(c2)OCO3)c(=O)c2ccc(C)nc21	109	91	x	x	93	5
COc1ccc(S(=O)(=O)N2CCN(CC(=O)Nc3cc(OC)cc(OC)c3)CC2)cc1	103	86	95	92	4.9*	0
COc1ccc(-c2cn3c(C)c(C(=O)N4CCN(c5ccc(OC)cc5)CC4)sc3n2)cc1	101	100	x	x	70	7
COc1ccc(-c2n[nH]c(C(F)(F)F)c2-c2cc3ccccc3o2)c(O)c1	79	12*	13	13	11*	6
O=c1oc2ccccc2n1CSc1nc2ccccc2s1	93	78	85	83	95	3
CCSc1nc(-c2ccccc2)nc(C(Cl)Cl)n1	x	x	2.0*	4.2*	x	x
Cc1oc2c(c1C(=O)c1ccc(Cl)cc1)C(=O)C(=O)c1ccccc1-2	x	x	0.9*	0.9*	x	x
Cc1cccc2cc(C(c3nnnn3C3CCCC3)N3CCOCC3)c(=O)[nH]c12 (stereo not given)	94	97	101	99	94	6
COc1ccc(Cn2c(-c3ccco3)nc3oc4ccccc4c(=O)c3c2=O)cc1	72	75	96	96	29*	5
Cc1ccc(C2=NN(CCC(=O)NCc3ccc4c(c3)OCO4)C(=O)CC2)cc1	x	x	84	79	x	x
SMILES	Lung fibro prol	HUVEC prolif 384	PTEN del growth	HCT116 bCat-KO	H69AR inhibit	Candida biofilm
COc1ccc(-c2nn(C)c(=O)c3ccccc23)cc1NC(=O)Cn1nc(C)c2ccccc2c1=O	87	84	84	65	3.3*	5
Cc1ccc(Nc2nnc(-c3ccncc3)s2)c(Br)c1	x	x	75	77	x	x
COc1ccc2nc(Nc3nc(C)c(CCC(C)C)c(=O)[nH]3)nc(C)c2c1	108	84	63	58	81	x
CN(C)c1ccc(C2C=C(c3ccc(Cl)cc3OC(F)F)Nc3ncnn32)cc1 (stereo not given)	83	57	18	16	14*	x
O=C(N/N=C\c1cn(-c2ccccc2)nc1-c1ccccc1)c1ccc(Br)o1	x	x	7	7	x	x
O=C1C2ON(c3ccc(Cl)cc3)C(c3ccco3)C2C(=O)N1c1ccccc1 (stereo not given)	98	91	96	96	80	6
CCOC(=O)N1CCN(C(=O)c2ccc3c(=O)n(Cc4ccccc4)c(=S)[nH]c3c2)CC1	97	93	81	81	42	7
Cc1ccc(S(=O)(=O)N(c2nc(NC(C)C)nc(NC(C)C)n2)n2cnnc2)cc1	x	x	81	83	x	x
O=C(NC(Nc1nc2ccc([N+](=O)[O-])cc2s1)(C(F)(F)F)C(F)(F)F)c1cccnc1	x	x	3.0*	2.2*	x	x
O=[N+]([O-])c1ccc(O)c(N=Cc2sc3ccccc3c2O)c1	x	x	3.7*	1.9*	x	x
CCn1cc(Br)c(C(=O)NC(=S)Nc2ccc(C(=O)OC)cc2)n1	x	x	95	86	x	x
COc1ccc(NC(=O)N2CCN(c3cccc(C(F)(F)F)c3)CC2)cc1OC	115	93	88	96	82	6
CCn1cc(C(=O)NC(=S)Nc2sc3c(c2C(=O)OC)CCCCCC3)cn1	x	x	2.1*	9	x	x
COc1cc2c3nnc(-c4ccc(F)cc4)c-3cn(Cc3ccccc3)c2cc1OC	2.7*	1.8*	1.6*	1.1*	1.5*	14
CCCn1cnc2c(c1=O)c1nc3ccccc3nc1n2Cc1ccccc1OC	x	x	112	112	x	x
Clc1cnc(N/N=C/c2cccs2)c(Cl)c1	49*	69	83	86	83	7
C1CCC(C23CC4CC(CC(C4)C2)C3)NC1 (stereo not given)	98	90	95	89	96	3
CCCCn1c(=O)[nH]c2ccccc21	103	102	101	87	96	5
CCC(C)NC(=O)CSc1nc(-c2cccs2)cc(C(F)(F)F)n1 (stereo not given)	x	x	91	91	x	x
Nc1c(C(O)(C(F)(F)F)C(F)(F)F)cc(C(O)(C(F)(F)F)C(F)(F)F)c2ccccc12	70	70	21	20	25*	0
Cc1ccccc1Nc1nnc(SCC(=O)NC(=O)NCc2ccco2)s1	93	85	74	64	32*	x
COc1ccc(-c2nc(C#N)c(NCCCn3ccnc3)o2)cc1OC	109	106	81	81	91	2
CCCCC(CC)Cn1c(O)c(/C=C2\C=NN=C2c2ccccc2)sc1=S (stereo not given)	x	x	1.6*	2.1*	x	x
C=CCc1ccc(OCC(O)COc2ccc(CC=C)cc2OC)c(OC)c1	100	85	64	68	35*	2
Nn1c(SCC(=O)NC2CCCc3ccccc32)nnc1-c1ccc(Cl)cc1Cl (stereo not given)	x	x	94	86	x	x
CC(=O)c1cccc(NC(=S)NC(=O)CC(C)(C)C)c1	x	x	83	104	x	x
